Data as given in ChEMBL document CHEMBL4811308, “Design, synthesis and broad spectrum antibreast cancer activity of diarylindoles via induction of apoptosis in aggressive breast cancer cells” (Bioorg Med Chem, 2021).
Active and inactive are the calls of the source. The rule behind the calls is not given here.

What was measured:
[1] = test system: MDA-MB-231; assay: Cytotoxicity against human MDA-MB-231 cells assessed as reduction in cell viability incubated for 24 hrs by MTT assay; type: functional, cell-based; conditions: MDA-MB-231, 24 h
Summary of the method: (§1)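 MTT viability: cells seeded at 1 × 10^4/well, grown 24 h, then exposed to a concentration range of compound for 24 h. MTT (5 mg/mL stock) added for 3 h, formazan dissolved in DMSO, absorbance read at 540 nm.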

[2] = test system: MCF7; assay: Cytotoxicity against human MCF7 cells assessed as reduction in cell viability incubated for 24 hrs by MTT assay; type: functional, cell-based; conditions: MCF7, 24 h; summary of the method: as §1
[3] = test system: PC-3; assay: Cytotoxicity against human PC-3 cells assessed as reduction in cell viability incubated for 24 hrs by MTT assay; type: functional, cell-based; conditions: PC-3, 24 h; summary of the method: as §1
[4] = test system: HEK293; assay: Cytotoxicity against human HEK293 cells assessed as reduction in cell viability incubated for 24 hrs by MTT assay; type: cell-based; conditions: HEK293, 24 h; summary of the method: as §1
[5] = target: Tubulin (Homo sapiens) (UniProt P68371+Q9H4B7+P0DPH7+P68366+Q13509+Q71U36+P04350+Q3ZCM7+P07437+P68363+Q9BQE3+Q6PEY2+Q13885+Q9BVA1+Q9BUF5); assay: Induction of tubulin polymerization (unknown origin) at 10 uM incubated for 1 hr by spectrometric analysis; type: protein-complex assay

CCOC(=O)COc1ccc(Cn2c(-c3cc(OC)c(OC)c(OC)c3)cc3cc(OC)ccc32)cc1
IC50 [1]: > 30 µM
IC50 [2]: > 30 µM
IC50 [3]: > 30 µM

CC/C(=C(\c1ccccc1)c1ccc(OCCN(C)C)cc1)c1ccccc1 [TAMOXIFEN]
IC50 [2]: 8.42 µM
IC50 [3]: 15.8 µM
IC50 [4]: 22.4 µM

COc1ccc2[nH]c(-c3cc(OC)c(OC)c(OC)c3)cc2c1
IC50 [1]: > 30 µM
IC50 [2]: > 30 µM
IC50 [3]: > 30 µM

COc1ccc2c(c1)c(Cc1ccc(O)cc1)c(-c1cc(OC)c(OC)c(OC)c1)n2Cc1ccc(O)cc1
IC50 [1]: > 30 µM
IC50 [2]: > 30 µM
IC50 [3]: > 30 µM

COc1ccc2c(c1)cc(-c1cc(OC)c(OC)c(OC)c1)n2Cc1ccc(OCCN2CCCCC2)cc1
IC50 [1]: > 30 µM
IC50 [2]: 21.6 µM
IC50 [3]: 21.8 µM

COc1ccc2c(c1)cc(-c1cc(OC)c(OC)c(OC)c1)n2Cc1ccc(OCCN2CCCC2)cc1
IC50 [1]: 12.4 µM
IC50 [2]: 5.08 µM
IC50 [3]: 6.03 µM

COc1ccc2c(c1)c(Cc1ccccc1)c(-c1cc(OC)c(OC)c(OC)c1)n2Cc1ccccc1
IC50 [1]: > 30 µM
IC50 [2]: > 30 µM
IC50 [3]: > 30 µM

COc1ccc2c(c1)cc(-c1cc(OC)c(OC)c(OC)c1)n2Cc1ccc(O)cc1
IC50 [1]: 17.3 µM
IC50 [2]: > 30 µM
IC50 [3]: > 30 µM

COc1ccc(Cn2c(-c3cc(OC)c(OC)c(OC)c3)cc3cc(OC)ccc32)cc1
IC50 [1]: > 30 µM
IC50 [2]: > 30 µM
IC50 [3]: > 30 µM

COc1ccc2c(c1)cc(-c1cc(OC)c(OC)c(OC)c1)n2Cc1ccc(OCCN(C)C)cc1
IC50 [1]: 7.84 µM
IC50 [2]: 6.67 µM
IC50 [3]: 6.87 µM

CCN(CC)CCOc1ccc(Cn2c(-c3cc(OC)c(OC)c(OC)c3)cc3cc(OC)ccc32)cc1
IC50 [1]: 13.2 µM
IC50 [2]: 29.8 µM
IC50 [3]: 15 µM

CC(=O)O[C@H]1C(=O)[C@@]2(C)[C@H]([C@H](OC(=O)c3ccccc3)[C@]3(O)C[C@H](OC(=O)[C@H](O)[C@@H](NC(=O)c4ccccc4)c4ccccc4)C(C)=C1C3(C)C)[C@]1(OC(C)=O)CO[C@@H]1C[C@@H]2O [PACLITAXEL]
Activity [5]: Active
IC50 [1]: 1.6 µM
IC50 [2]: 0.48 µM
IC50 [3]: 2.6 µM
IC50 [4]: 5.8 µM

COc1ccc2c(c1)c(Cc1ccc(OCCN3CCCC3)cc1)c(-c1cc(OC)c(OC)c(OC)c1)n2Cc1ccc(OCCN2CCCC2)cc1
IC50 [1]: 9.45 µM
IC50 [2]: 4.25 µM
IC50 [3]: 7.48 µM

COc1ccc2c(c1)cc(-c1cc(OC)c(OC)c(OC)c1)n2Cc1ccccc1
IC50 [1]: > 30 µM
IC50 [2]: > 30 µM
IC50 [3]: > 30 µM

COc1ccc2c(c1)cc(-c1cc(OC)c(OC)c(OC)c1)n2Cc1ccc(OC(C)CN(C)C)cc1 (stereo unspecified)
IC50 [1]: 10.6 µM
IC50 [2]: 14.7 µM
IC50 [3]: 13.3 µM

COc1ccc2c(c1)cc(-c1cc(OC)c(OC)c(OC)c1)n2Cc1ccc(OCc2ccccc2)cc1
IC50 [1]: > 30 µM
IC50 [2]: > 30 µM
IC50 [3]: > 30 µM

COc1ccc(Cc2c(-c3cc(OC)c(OC)c(OC)c3)n(Cc3ccc(OC)cc3)c3ccc(OC)cc23)cc1
IC50 [1]: > 30 µM
IC50 [2]: > 30 µM
IC50 [3]: > 30 µM

COc1ccc2c(c1)c(Cc1ccc(OCc3ccccc3)cc1)c(-c1cc(OC)c(OC)c(OC)c1)n2Cc1ccc(OCc2ccccc2)cc1
IC50 [1]: > 30 µM
IC50 [2]: > 30 µM
IC50 [3]: > 30 µM
